Source: ChEMBL document CHEMBL3244297, “In vitro antiplaque properties of a series of alkyl bis(biguanides)” (1978)

What was measured:
Assay type in all cases: functional
[1] = system: Actinomyces naeslundii; assay: Antiplaque activity against Actinomyces naeslundii ATCC 12104 assessed as growth inhibition of adherent cells on saliva coated bovine tooth slabs
Outline: (§1)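 Tooth slabs were treated with the test agents at a series of molar concentrations. The value is the lowest molar concentration (M × 10⁴) that gave >90% inhibition of growth of adherent cells, based on triplicate sets.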

[2] = system: Streptococcus mutans; assay: Antiplaque activity against wild type Streptococcus mutans 6715-13 assessed as growth inhibition of adherent cells on saliva coated bovine tooth slabs; outline: as §1
[3] = system: Actinomyces viscosus; assay: Antiplaque activity against Actinomyces viscosus M-100-2000 assessed as growth inhibition of adherent cells on saliva coated bovine tooth slabs; outline: as §1
[4] = system: Streptococcus mutans; assay: Antibacterial activity against wild type Streptococcus mutans 6715-13 assessed as growth inhibition by tube dilution assay
Outline: (§2)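 Standard tube dilution assay, modified so that adherent cells were dispersed before cell density was read spectrophotometrically at 540 nm. The value is the minimum inhibitory concentration, given in molar units.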

[5] = system: Actinomyces naeslundii; assay: Antibacterial activity against Actinomyces naeslundii ATCC 12104 assessed as growth inhibition by tube dilution assay; outline: as §2
[6] = system: Actinomyces viscosus; assay: Antibacterial activity against Actinomyces viscosus M-100-2000 assessed as growth inhibition by tube dilution assay; outline: as §2

| MIC>90 [1] | MIC>90 [2] | MIC>90 [3] | MIC [4] | MIC [5] | MIC [6] | Structure (SMILES) |
| --- | --- | --- | --- | --- | --- | --- |
| >100 ×10⁻⁴ M | 10 ×10⁻⁴ M | >10 ×10⁻⁴ M | 10 µM | 10 µM | 10 µM | N=C(NCCCCCCNC(=N)NC(=N)Nc1ccc(Cl)cc1)NC(=N)Nc1ccc(Cl)cc1.O=C(O)[C@H](O)[C@@H](O)[C@H](O)[C@H](O)CO |
| 0.5 ×10⁻⁴ M | 100 ×10⁻⁴ M | 10 ×10⁻⁴ M | 10 µM | 10 µM | 10 µM | CCCCCC(CC)CNC(=N)NC(=N)NCCCCNC(=N)NC(=N)NCC(CC)CCCCC.Cl (stereo not given) |
| 1 ×10⁻⁴ M | 70 ×10⁻⁴ M | 10 ×10⁻⁴ M | 100 µM | 10 µM | 10 µM | CCCCCCCCCNC(=N)NC(=N)NCCCCNC(=N)NC(=N)NCCCCCCCCC.Cl |
| 0.5 ×10⁻⁴ M | 8 ×10⁻⁴ M | 5 ×10⁻⁴ M | 10 µM | 10 µM | 10 µM | CCCCCCCCNC(=N)NC(=N)NCCCCCCNC(=N)NC(=N)NCCCCCCCC.Cl |
| 0.5 ×10⁻⁴ M | >10 ×10⁻⁴ M | >10 ×10⁻⁴ M | 10 µM | 10 µM | 10 µM | CCCCCCCNC(=N)NC(=N)NCCCCCCCCNC(=N)NC(=N)NCCCCCCC.Cl |
| 0.5 ×10⁻⁴ M | 10 ×10⁻⁴ M | >10 ×10⁻⁴ M | 10 µM | 10 µM | 10 µM | CCCCCCNC(=N)NC(=N)NCCCCCCCCCCNC(=N)NC(=N)NCCCCCC.Cl |
| 0.5 ×10⁻⁴ M | 50 ×10⁻⁴ M | >10 ×10⁻⁴ M | 10 µM | 10 µM | 1 µM | CCCCCCCNC(=N)NC(=N)NCCCCCCNC(=N)NC(=N)NCCCCCCC.Cl |
| 1 ×10⁻⁴ M | 3 ×10⁻⁴ M | >10 ×10⁻⁴ M | 10 µM | 10 µM | 1 µM | CCCCCCNC(=N)NC(=N)NCCCCCCCCNC(=N)NC(=N)NCCCCCC.Cl |
| 0.8 ×10⁻⁴ M | 100 ×10⁻⁴ M | 0.8 ×10⁻⁴ M | 10 µM | 10 µM | 1 µM | CCCCCCNC(=N)NC(=N)NCCCCCCNC(=N)NC(=N)NCCCCCC.Cl |
| 5 ×10⁻⁴ M | >100 ×10⁻⁴ M | 0.5 ×10⁻⁴ M | 10 µM | 10 µM | 0.1 µM | CCCCC(CC)CNC(=N)NC(=N)NCCCCCCNC(=N)NC(=N)NCC(CC)CCCC.Cl.Cl (stereo not given) [ALEXIDINE DIHYDROCHLORIDE] |
